Assay results reported in ChEMBL document CHEMBL4359902, “Development of novel chromeno[4,3-c]pyrazol-4(2H)-one derivates bearing sulfonylpiperazine as antitumor inhibitors targeting PI3Kα” (Eur J Med Chem, 2019).

Key:
A549 = experiment: Antiproliferative activity against human A549 cells assessed as reduction in cell viability after 48 hrs by MTT assay; assay type: functional, cell-based; conditions: A549, 48 h
Huh-7 = experiment: Antiproliferative activity against human HuH7 cells assessed as reduction in cell viability after 48 hrs by MTT assay; assay type: functional, cell-based; conditions: Huh-7, 48 h
[1] = target: T1, Phosphatidylinositol 4,5-bisphosphate 3-kinase catalytic subunit alpha isoform (Homo sapiens, UniProt P42336); experiment: Inhibition of PI3Kalpha (unknown origin) using diC8-PI(4,5)P2 as substrate incubated for 3 hrs in presence of ATP by fluorescence polarization assay
How it was run: (§1)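 Fluorescence polarization competition assay, 10 μL reactions at pH 7: 2.5 mM MgCl₂, 5 mM HEPES, ATP, 10 mM DTT, 50 ng PI3K isoform, diC8-PI(4,5)P2 substrate. After 3 h at room temperature, reactions were chelator-quenched. Phosphoinositide binding protein and fluorophore-labelled tracer were added, then 1 h dark equilibration and polarization read.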

[2] = target: Phosphatidylinositol 4,5-bisphosphate 3-kinase catalytic subunit gamma isoform (Homo sapiens, UniProt P48736); experiment: Inhibition of PI3Kgamma (unknown origin) using diC8-PI(4,5)P2 as substrate incubated for 3 hrs in presence of ATP by fluorescence polarization assay; how it was run: as §1
[3] = target: T2, Phosphatidylinositol 4,5-bisphosphate 3-kinase catalytic subunit delta isoform (Homo sapiens, UniProt O00329); experiment: Inhibition of PI3Kdelta (unknown origin) using diC8-PI(4,5)P2 as substrate incubated for 3 hrs in presence of ATP by fluorescence polarization assay; how it was run: as §1
T2 sequence (O00329 whole entry): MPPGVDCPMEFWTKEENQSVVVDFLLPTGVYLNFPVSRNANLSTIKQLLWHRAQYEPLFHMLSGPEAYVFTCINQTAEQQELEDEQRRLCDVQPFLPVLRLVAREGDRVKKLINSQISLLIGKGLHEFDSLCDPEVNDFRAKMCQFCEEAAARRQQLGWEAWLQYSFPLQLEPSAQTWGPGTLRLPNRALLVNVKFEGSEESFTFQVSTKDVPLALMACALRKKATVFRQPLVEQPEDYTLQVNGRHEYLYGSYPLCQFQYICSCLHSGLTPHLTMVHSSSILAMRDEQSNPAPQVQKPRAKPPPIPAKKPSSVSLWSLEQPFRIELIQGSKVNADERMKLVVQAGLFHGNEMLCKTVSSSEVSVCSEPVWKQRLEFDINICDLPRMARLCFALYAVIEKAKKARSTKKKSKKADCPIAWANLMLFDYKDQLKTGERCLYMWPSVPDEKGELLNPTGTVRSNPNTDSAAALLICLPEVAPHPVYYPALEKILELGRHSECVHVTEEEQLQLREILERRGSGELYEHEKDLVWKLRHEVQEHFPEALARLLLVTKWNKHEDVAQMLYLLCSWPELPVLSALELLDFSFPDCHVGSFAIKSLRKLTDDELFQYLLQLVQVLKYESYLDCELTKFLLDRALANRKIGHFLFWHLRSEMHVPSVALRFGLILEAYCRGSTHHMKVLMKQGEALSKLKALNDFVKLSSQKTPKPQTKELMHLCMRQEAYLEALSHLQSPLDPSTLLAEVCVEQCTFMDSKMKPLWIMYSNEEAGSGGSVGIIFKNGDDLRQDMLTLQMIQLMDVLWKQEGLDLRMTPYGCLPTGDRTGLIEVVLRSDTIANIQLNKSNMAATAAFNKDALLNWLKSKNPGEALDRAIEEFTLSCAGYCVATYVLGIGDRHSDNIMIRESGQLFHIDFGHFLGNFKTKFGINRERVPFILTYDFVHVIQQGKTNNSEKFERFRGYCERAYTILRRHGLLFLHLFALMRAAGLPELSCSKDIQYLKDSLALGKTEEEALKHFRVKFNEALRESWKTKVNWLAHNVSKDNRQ

[4] = target: T1, Phosphatidylinositol 4,5-bisphosphate 3-kinase catalytic subunit alpha isoform; experiment: Inhibition of PI3K-alpha in human HCT116 cells assessed as decrease in phosphorylated Akt protein expression level measured after 24 hrs by Western blot analysis; assay type: cell-based
How it was run: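 HCT-116 cells exposed for 24 h at 0.25, 0.5 and 1 μM, lysed in RIPA buffer, and analysed by SDS-PAGE/PVDF Western blot for p-Akt (Ser473) and p-S6K. β-actin internal control; densitometry mean ± SEM, n = 3.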

HCT-116 [5] = experiment: Cell cycle arrest in human HCT116 cells assessed as accumulation at G2 phase at 0.25 uM measured after 24 hrs by propidium iodide staining based flow cytometry analysis (reference value: 7.86 %); assay type: functional
HCT-116 [6] = experiment: Cell cycle arrest in human HCT116 cells assessed as accumulation at S phase at 0.25 uM measured after 24 hrs by propidium iodide staining based flow cytometry analysis (reference value: 50.12 %); assay type: functional
HCT-116 [7] = experiment: Cell cycle arrest in human HCT116 cells assessed as accumulation at G1 phase at 0.5 uM measured after 24 hrs by propidium iodide staining based flow cytometry analysis (reference value: 42.01 %); assay type: functional
HCT-116 [8] = experiment: Induction of apoptosis in human HCT116 cells assessed as viable cells at 0.5 uM measured after 24 hrs by annexin-v-FITC/propidium iodide staining based FACScan flow cytometry analysis (reference value: 78.5 %); assay type: functional; conditions: HCT-116, 24 h, read-out: Activity
HCT-116 [9] = experiment: Induction of apoptosis in human HCT116 cells assessed as early apoptotic cells at 0.5 uM measured after 24 hrs by annexin-v-FITC/propidium iodide staining based FACScan flow cytometry analysis (reference value: 10.0 %); assay type: functional
HCT-116 [10] = experiment: Induction of apoptosis in human HCT116 cells assessed as necrotic cells at 0.5 uM measured after 24 hrs by annexin-v-FITC/propidium iodide staining based FACScan flow cytometry analysis (reference value: 1.87 %); assay type: functional
HCT-116 [11] = experiment: Induction of apoptosis in human HCT116 cells assessed as viable cells at 1 uM measured after 24 hrs by annexin-v-FITC/propidium iodide staining based FACScan flow cytometry analysis (reference value: 78.5 %); assay type: functional; conditions: HCT-116, 24 h, read-out: Activity
HCT-116 [12] = experiment: Induction of apoptosis in human HCT116 cells assessed as late apoptotic cells at 1 uM measured after 24 hrs by annexin-v-FITC/propidium iodide staining based FACScan flow cytometry analysis (reference value: 9.61 %); assay type: functional
HCT-116 [13] = experiment: Induction of apoptosis in human HCT116 cells assessed as necrotic cells at 1 uM measured after 24 hrs by annexin-v-FITC/propidium iodide staining based FACScan flow cytometry analysis (reference value: 1.87 %); assay type: functional
HCT-116 [14] = experiment: Induction of apoptosis in human HCT116 cells assessed as upregulation of BAX expression measured after 24 hrs by Western blot analysis; assay type: functional, cell-based
How it was run: (§2)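 HCT-116 cells treated at 0.25, 0.5 and 1 μM for 24 h, lysed in RIPA buffer with PMSF. Proteins separated by SDS-PAGE (8% or 10%), transferred to PVDF and probed with primary antibodies and HRP secondaries. β-actin served as internal control; bands quantified as bar graphs.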

HCT-116 [15] = experiment: Induction of apoptosis in human HCT116 cells assessed as decrease in Bcl-2 protein level measured after 24 hrs by Western blot analysis; assay type: functional, cell-based; how it was run: as §2
HCT-116 [16] = experiment: Induction of apoptosis in human HCT116 cells assessed as increase in cleaved caspase-3 protein level measured after 24 hrs by Western blot analysis; assay type: functional, cell-based; how it was run: as §2

T1 sequence (P42336 whole entry, canonical isoform): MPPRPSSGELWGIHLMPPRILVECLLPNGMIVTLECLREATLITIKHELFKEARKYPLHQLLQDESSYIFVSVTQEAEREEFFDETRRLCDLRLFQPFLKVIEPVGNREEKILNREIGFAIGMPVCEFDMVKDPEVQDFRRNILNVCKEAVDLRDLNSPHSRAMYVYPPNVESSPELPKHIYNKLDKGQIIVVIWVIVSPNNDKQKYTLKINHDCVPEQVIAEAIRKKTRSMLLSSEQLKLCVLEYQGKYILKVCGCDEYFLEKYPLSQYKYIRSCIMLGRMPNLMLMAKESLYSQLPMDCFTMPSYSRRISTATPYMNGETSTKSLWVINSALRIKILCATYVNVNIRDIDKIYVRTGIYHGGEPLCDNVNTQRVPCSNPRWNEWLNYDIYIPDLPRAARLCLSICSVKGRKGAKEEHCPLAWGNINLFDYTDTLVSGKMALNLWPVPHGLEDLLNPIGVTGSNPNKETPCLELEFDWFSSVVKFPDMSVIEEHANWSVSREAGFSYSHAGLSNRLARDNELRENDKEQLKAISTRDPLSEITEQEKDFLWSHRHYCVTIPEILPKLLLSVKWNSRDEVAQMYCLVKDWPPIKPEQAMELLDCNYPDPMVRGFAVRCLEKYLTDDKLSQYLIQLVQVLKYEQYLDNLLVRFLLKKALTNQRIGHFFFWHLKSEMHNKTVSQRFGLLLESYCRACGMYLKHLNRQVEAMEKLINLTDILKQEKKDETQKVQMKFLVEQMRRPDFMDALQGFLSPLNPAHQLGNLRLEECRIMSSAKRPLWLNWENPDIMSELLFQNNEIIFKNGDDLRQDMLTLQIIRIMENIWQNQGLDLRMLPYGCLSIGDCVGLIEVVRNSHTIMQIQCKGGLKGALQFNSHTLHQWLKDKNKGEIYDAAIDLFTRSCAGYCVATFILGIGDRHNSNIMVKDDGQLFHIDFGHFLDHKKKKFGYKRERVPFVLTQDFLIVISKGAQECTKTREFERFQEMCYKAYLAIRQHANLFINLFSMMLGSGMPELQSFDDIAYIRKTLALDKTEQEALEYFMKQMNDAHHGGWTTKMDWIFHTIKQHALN
Sequence of Phosphatidylinositol 4,5-bisphosphate 3-kinase catalytic subunit gamma isoform (P48736 whole entry, canonical isoform): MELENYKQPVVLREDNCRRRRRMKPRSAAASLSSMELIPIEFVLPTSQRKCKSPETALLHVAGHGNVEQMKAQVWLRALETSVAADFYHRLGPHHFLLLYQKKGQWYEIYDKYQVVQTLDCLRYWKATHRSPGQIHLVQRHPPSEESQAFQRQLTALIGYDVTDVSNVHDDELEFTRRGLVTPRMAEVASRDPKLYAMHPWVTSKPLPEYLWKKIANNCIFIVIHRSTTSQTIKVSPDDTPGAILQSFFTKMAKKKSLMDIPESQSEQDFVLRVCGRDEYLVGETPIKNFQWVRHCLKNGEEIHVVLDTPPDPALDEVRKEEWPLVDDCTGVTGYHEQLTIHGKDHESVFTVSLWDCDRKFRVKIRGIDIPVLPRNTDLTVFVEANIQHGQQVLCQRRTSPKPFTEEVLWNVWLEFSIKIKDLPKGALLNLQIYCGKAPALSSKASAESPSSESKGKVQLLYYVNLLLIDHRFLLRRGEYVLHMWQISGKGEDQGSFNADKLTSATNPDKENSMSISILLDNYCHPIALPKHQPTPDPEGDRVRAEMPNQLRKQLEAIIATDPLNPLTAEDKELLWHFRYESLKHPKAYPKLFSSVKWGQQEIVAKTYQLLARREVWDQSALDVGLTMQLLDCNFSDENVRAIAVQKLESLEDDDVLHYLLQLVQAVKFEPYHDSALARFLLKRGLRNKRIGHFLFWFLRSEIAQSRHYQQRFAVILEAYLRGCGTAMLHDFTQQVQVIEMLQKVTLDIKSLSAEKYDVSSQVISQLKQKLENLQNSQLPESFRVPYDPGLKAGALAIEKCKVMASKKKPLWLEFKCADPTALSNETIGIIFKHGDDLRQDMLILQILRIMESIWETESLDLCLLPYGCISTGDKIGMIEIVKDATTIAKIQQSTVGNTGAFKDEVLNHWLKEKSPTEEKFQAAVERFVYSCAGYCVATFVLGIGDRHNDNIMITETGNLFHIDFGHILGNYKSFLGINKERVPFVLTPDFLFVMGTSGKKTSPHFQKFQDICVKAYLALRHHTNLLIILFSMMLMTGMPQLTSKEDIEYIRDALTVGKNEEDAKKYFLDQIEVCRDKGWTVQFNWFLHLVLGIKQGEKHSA

IC50 (A549): 60 nM
IC50 (Huh-7): 90 nM
IC50 [1]: 9 nM
IC50 [2]: 81 nM
IC50 [3]: 120 nM
inhibition [4]: Dose-dependent effect
Structure (SMILES): O=c1oc2ccccc2c2nn(CN3CCN(S(=O)(=O)c4ccc(Cl)c([N+](=O)[O-])c4)CC3)cc12
Activity (HCT-116 [5]): 10.73%
Activity (HCT-116 [6]): 42.4%
Activity (HCT-116 [7]): 50.95%
viability at 0.5 µM (HCT-116 [8]): 46%
Activity (HCT-116 [9]): 17.1%
Activity (HCT-116 [10]): 6.04%
viability at 1 µM (HCT-116 [11]): 36.6%
Activity (HCT-116 [12]): 36.9%
Activity (HCT-116 [13]): 1.04%
Activity (HCT-116 [14]): Dose-dependent effect
Activity (HCT-116 [15]): Dose-dependent effect
Activity (HCT-116 [16]): Dose-dependent effect
